What was measured:
[1] = Cytotoxicity against human ECA109 cells after 48 hrs by MTT assay; type: functional, cell-based; conditions: ECa-109, 48 h
Method in brief: (§1)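 MTT viability assay: cells exposed to compound for 48 h, MTT in RPMI-1640 added for a further 4 h at 37 °C, formazan dissolved in DMSO, absorbance at 570 nm. Triplicate wells, three independent experiments; IC50 (50% viability inhibition) computed by dose-effect analysis and reported as mean of three experiments. CA-4 as positive control.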

[2] = tested on: A549; test: Cytotoxicity against human A549 cells after 48 hrs by MTT assay; type: functional, cell-based; conditions: A549, 48 h; method in brief: as §1
[3] = tested on: PC-3; test: Cytotoxicity against human PC3 cells after 48 hrs by MTT assay; type: functional, cell-based; conditions: PC-3, 48 h; method in brief: as §1
[4] = tested on: K562; test: Cytotoxicity against human K562 cells after 48 hrs by MTT assay; type: functional, cell-based; conditions: K562, 48 h; method in brief: as §1
[5] = tested on: SMMC-7721; test: Cytotoxicity against human SMMC7721 cells after 48 hrs by MTT assay; type: functional, cell-based; conditions: SMMC-7721, 48 h; method in brief: as §1
[6] = Inhibition of bovine tubulin polymerization by fluorescent plate reader analysis; design: species or system Bos taurus
[7] = tested on: SMMC-7721; test: Cell cycle arrest in human SMMC7721 cells assessed as accumulation at G2/M phase at 0.1 uM after 24 hrs by propidium iodide staining-based FACS analysis; type: functional
Method in brief: (§2)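 SMMC-7721 cells (5 × 10⁴/mL) exposed 24 h to graded concentrations (0.01–1.0 µM) alongside DMSO and CA-4 controls; washed twice in PBS, fixed in 75% ethanol at −20 °C, RNase-treated at 37 °C for 0.5 h, stained with propidium iodide at 4 °C for 15 min, then analysed by flow cytometry for G2/M and S fractions.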

[8] = tested on: SMMC-7721; test: Cell cycle arrest in human SMMC7721 cells assessed as accumulation at S phase at 0.1 uM after 24 hrs by propidium iodide staining-based FACS analysis; type: functional; method in brief: as §2
[9] = tested on: SMMC-7721; test: Cell cycle arrest in human SMMC7721 cells assessed as accumulation at G2/M phase at 1 uM after 24 hrs by propidium iodide staining-based FACS analysis; type: functional; method in brief: as §2
[10] = tested on: SMMC-7721; test: Cell cycle arrest in human SMMC7721 cells assessed as accumulation at S phase at 1 uM after 24 hrs by propidium iodide staining-based FACS analysis; type: functional; method in brief: as §2
[11] = tested on: SMMC-7721; test: Induction of apoptosis in human SMMC7721 cells at 0.1 uM after 48 hrs; type: functional
[12] = tested on: SMMC-7721; test: Induction of apoptosis in human SMMC7721 cells at 0.5 uM after 48 hrs; type: functional
[13] = tested on: SMMC-7721; test: Induction of apoptosis in human SMMC7721 cells at 1 uM after 48 hrs; type: functional

Structure (SMILES) | IC50 [1] [µM] | IC50 [2] [µM] | IC50 [3] [µM] | IC50 [4] [µM] | IC50 [5] [µM] | IC50 [6] [µM] | Activity [7] [%] | Activity [8] [%] | Activity [9] [%] | Activity [10] [%] | Activity [11] [%] | Activity [12] [%] | Activity [13] [%]
COc1ccc(-c2noc(N)c2-c2cc(OC)c(OC)c(OC)c2)cc1O | > 50 | > 50 | > 50 | – | – | – | – | – | – | – | – | – | –
COc1ccc(-c2c(-c3cc(OC)c(OC)c(OC)c3)noc2N)cc1OC | 20.6 | > 50 | 21.1 | 1.27 | > 50 | – | – | – | – | – | – | – | –
COc1ccc(-c2c(-c3cc(OC)c(OC)c(OC)c3)noc2NC(C)=O)cc1OC | 17.7 | 19.8 | > 50 | 3.71 | 46.3 | – | – | – | – | – | – | – | –
COc1cc(-c2noc(N)c2-c2cc(OC)c(OC)c(OC)c2)cc(OC)c1OC | > 50 | > 50 | > 50 | 3.65 | > 50 | – | – | – | – | – | – | – | –
COc1ccc(-c2noc(N)c2-c2cc(OC)c(OC)c(OC)c2)cc1OCc1ccccc1 | > 50 | 38.2 | > 50 | – | – | – | – | – | – | – | – | – | –
COc1cc(-c2noc(NC(C)=O)c2-c2cc(OC)c(OC)c(OC)c2)cc(OC)c1OC | 13.9 | 21.1 | 14.9 | 3.97 | 24.6 | – | – | – | – | – | – | – | –
COc1ccc(-c2noc(NC(C)=O)c2-c2cc(OC)c(OC)c(OC)c2)cc1OCc1ccccc1 | > 50 | > 50 | > 50 | – | – | – | – | – | – | – | – | – | –
COc1ccc(-c2c(-c3cc(OC)c(OC)c(OC)c3)noc2NC(C)=O)cc1 | 10.8 | 10.7 | > 50 | 0.38 | > 50 | – | – | – | – | – | – | – | –
COc1cc(-c2noc(NC(C)=O)c2-c2ccc(Cl)cc2)cc(OC)c1OC | 9.53 | 24.9 | 1.91 | 3.62 | > 50 | – | – | – | – | – | – | – | –
COc1ccc(-c2noc(NC(C)=O)c2-c2cc(OC)c(OC)c(OC)c2)cc1OC | > 50 | > 50 | > 50 | 8.75 | > 50 | – | – | – | – | – | – | – | –
COc1ccc(-c2c(-c3cc(OC)c(OC)c(OC)c3)noc2N(C(C)=O)C(C)=O)cc1 | 0.39 | 0.43 | 0.36 | 0.068 | 1.36 | 2.1 | 41.5 | 50.4 | 70 | 24.3 | 37 | 70 | 72
COc1ccc(-c2noc(N)c2-c2cc(OC)c(OC)c(OC)c2)cc1OC | 1.66 | > 50 | > 50 | 1.4 | > 50 | – | – | – | – | – | – | – | –
COc1ccc(-c2c(-c3cc(OC)c(OC)c(OC)c3)noc2N(C(C)=O)C(C)=O)cc1OC | > 50 | > 50 | > 50 | 4.29 | > 50 | – | – | – | – | – | – | – | –
COc1ccc(-c2noc(NC(C)=O)c2-c2cc(OC)c(OC)c(OC)c2)cc1 | > 50 | > 50 | > 50 | 1 | > 50 | – | – | – | – | – | – | – | –
COc1ccc(-c2c(-c3cc(OC)c(OC)c(OC)c3)noc2N)cc1 | 5.84 | 4.49 | 3.03 | 0.04 | 12 | 1.8 | – | – | – | – | – | – | –
COc1cc(-c2noc(N(C(C)=O)C(C)=O)c2-c2ccc(Cl)cc2)cc(OC)c1OC | 39.8 | > 50 | 2.63 | 3.96 | > 50 | – | – | – | – | – | – | – | –
COc1ccc(-c2noc(N)c2-c2cc(OC)c(OC)c(OC)c2)cc1 | 9.82 | 21.8 | 15 | 0.022 | 39.8 | – | – | – | – | – | – | – | –
COc1ccc(-c2noc(NC(C)=O)c2-c2cc(OC)c(OC)c(OC)c2)cc1O | > 50 | > 50 | > 50 | – | – | – | – | – | – | – | – | – | –
COc1cc(-c2noc(N)c2-c2ccc(Cl)cc2)cc(OC)c1OC | > 50 | > 50 | > 50 | 0.64 | > 50 | – | – | – | – | – | – | – | –
COc1ccc(/C=C\c2cc(OC)c(OC)c(OC)c2)cc1O [COMBRETASTATIN A4] | 4.5 | 0.42 | 5.4 | 0.046 | 3.22 | – | – | – | – | – | – | – | –
